PubChem BioAssay AID652011 (Sanford-Burnham Center for Chemical Genomics, 2013)

Legend:
Test in all cases: HIF-1a and HIF-2a reporter inhibitors, SAR follow-up, cell-based, luminescence, MIAPaCa-2, 786-0, panel (AID 652011)
HIF2a PANC = details: MIAPaCa-2/PANC HIF reporter, luciferase luminescence, desferoxamine, overnight
Summary of the method: (§1)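 Reagent: Desferoxamine added before compound | Doses: Compounds from 10 mM and 0.3125 mM stocks, 1% DMSO final | Times: Overnight seeding and compound exposure, 37 °C, 5% CO2, 10-min detection | Measured by: One-Glo luciferase luminescence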

[1] = target: Hypoxia-inducible factor 1-alpha (Homo sapiens) (UniProt Q16665); details: MIAPaCa-2/PANC HIF reporter, luciferase luminescence, desferoxamine, overnight; HIF1a; mean of runs
Summary of the method: as §1

[2] = target: Endothelial PAS domain-containing protein 1 (Homo sapiens) (UniProt Q99814); details: MIAPaCa-2/PANC HIF reporter, luciferase luminescence, desferoxamine, overnight; HIF2a PANC cells; mean of runs
Summary of the method: as §1

HIF1a = details: MIAPaCa-2/PANC HIF reporter, luciferase luminescence, desferoxamine, overnight
Summary of the method: as §1

[3] = run 1, individual run IC50, panel line
[4] = run 2, individual run IC50, panel line

Endothelial PAS domain-containing protein 1 (Homo sapiens), sequence (Q99814 whole entry, looked up, the tested form may be a part): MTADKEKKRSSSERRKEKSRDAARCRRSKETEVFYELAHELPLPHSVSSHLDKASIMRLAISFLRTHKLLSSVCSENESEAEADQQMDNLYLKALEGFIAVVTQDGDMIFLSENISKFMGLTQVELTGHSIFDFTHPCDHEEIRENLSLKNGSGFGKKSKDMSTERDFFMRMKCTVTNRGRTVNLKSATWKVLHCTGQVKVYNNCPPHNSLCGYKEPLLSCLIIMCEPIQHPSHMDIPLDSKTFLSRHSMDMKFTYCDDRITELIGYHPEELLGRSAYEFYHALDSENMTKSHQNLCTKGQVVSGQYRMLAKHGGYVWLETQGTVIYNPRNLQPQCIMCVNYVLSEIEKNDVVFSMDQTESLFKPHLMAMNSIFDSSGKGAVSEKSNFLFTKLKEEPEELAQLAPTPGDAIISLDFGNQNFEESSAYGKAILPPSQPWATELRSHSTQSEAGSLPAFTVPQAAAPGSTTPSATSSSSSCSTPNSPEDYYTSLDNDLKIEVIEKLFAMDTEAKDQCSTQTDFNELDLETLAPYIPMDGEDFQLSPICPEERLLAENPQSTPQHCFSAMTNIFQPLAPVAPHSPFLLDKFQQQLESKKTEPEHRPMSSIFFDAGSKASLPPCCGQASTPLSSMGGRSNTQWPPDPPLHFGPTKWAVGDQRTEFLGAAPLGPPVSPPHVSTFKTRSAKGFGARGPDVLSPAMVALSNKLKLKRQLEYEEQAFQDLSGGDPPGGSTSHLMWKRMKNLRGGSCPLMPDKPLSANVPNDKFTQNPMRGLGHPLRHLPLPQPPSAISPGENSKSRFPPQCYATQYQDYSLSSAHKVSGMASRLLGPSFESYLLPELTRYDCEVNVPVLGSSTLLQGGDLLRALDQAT
Hypoxia-inducible factor 1-alpha (Homo sapiens), sequence (Q16665 whole entry, looked up): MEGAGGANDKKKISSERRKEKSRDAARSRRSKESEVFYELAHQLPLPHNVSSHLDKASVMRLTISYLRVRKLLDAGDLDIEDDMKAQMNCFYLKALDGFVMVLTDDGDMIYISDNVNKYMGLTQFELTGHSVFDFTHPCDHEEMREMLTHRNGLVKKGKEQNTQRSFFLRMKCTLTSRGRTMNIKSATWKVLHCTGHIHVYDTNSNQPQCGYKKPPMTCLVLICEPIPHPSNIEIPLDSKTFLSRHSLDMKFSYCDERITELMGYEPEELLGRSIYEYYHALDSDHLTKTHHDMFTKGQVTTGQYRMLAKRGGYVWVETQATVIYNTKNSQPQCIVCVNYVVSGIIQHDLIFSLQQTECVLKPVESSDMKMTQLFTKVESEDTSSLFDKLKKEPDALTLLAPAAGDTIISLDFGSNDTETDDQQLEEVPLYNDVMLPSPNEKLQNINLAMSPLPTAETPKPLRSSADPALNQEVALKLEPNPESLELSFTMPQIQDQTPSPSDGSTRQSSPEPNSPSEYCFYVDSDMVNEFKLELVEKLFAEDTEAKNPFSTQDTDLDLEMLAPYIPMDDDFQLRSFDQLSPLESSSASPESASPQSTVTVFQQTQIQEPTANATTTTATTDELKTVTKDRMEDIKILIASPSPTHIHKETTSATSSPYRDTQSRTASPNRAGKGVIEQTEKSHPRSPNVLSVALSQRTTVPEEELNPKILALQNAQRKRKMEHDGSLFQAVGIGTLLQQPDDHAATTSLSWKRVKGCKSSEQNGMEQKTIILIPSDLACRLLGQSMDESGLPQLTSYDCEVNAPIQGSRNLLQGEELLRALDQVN

| SMILES | IC50 (HIF2a PANC; [3]) [µM] | IC50 (HIF2a PANC; [4]) [µM] | IC50 [1] [µM] | IC50 [2] [µM] | IC50 (HIF1a; [3]) [µM] | IC50 (HIF1a; [4]) [µM] |
| --- | --- | --- | --- | --- | --- | --- |
| COc1cccc(NC(=O)CCc2nc(-c3ccc(C(C)(C)C)cc3)no2)c1 | < 0.19 | < 0.19 | 0.229 | < 0.19 | < 0.19 | 0.229 |
| CC(C)(C)c1ccc(-c2noc(CCC(=O)NC3CCCCC3)n2)cc1 | < 0.19 | < 0.19 | 38 | < 0.19 | > 99 | 38 |
| COC(=O)CCc1nc(-c2ccc(C(C)(C)C)cc2)no1 | < 0.19 | < 0.19 | < 0.19 | < 0.19 | < 1 | < 0.19 |
| CCOc1ccccc1NC(=O)CCc1nc(-c2ccc(C(C)(C)C)cc2)no1 | < 0.19 | < 0.19 | 0.973 | < 0.19 | > 99 | 0.973 |
| CC(C)(C)c1ccc(-c2noc(CCC(=O)NC3CCCC3)n2)cc1 | < 0.19 | < 0.19 | 49.6 | < 0.19 | > 99 | < 0.19 |
| CC(C)(C)c1ccc(-c2noc(CCC(=O)O)n2)cc1 | < 0.19 | < 0.19 | < 0.19 | < 0.19 | < 0.19 | < 0.19 |
| CC(C)(C)c1ccc(-c2noc(CCC(=O)Nc3cccnc3)n2)cc1 | < 0.19 | < 0.19 | 33.4 | < 0.19 | 38.1 | 28.6 |
| COc1ccccc1NC(=O)CCc1nc(-c2ccc(C(C)(C)C)cc2)no1 | < 0.19 | < 0.19 | 0.647 | < 0.19 | > 99 | 0.647 |
| CCOc1ccc(-c2noc(CCC(=O)O)n2)cc1 | 4.44 | 7.28 | 1.34 | 5.86 | 1.17 | 1.51 |
| CC(C)(C)c1ccc(-c2noc(CCC(=O)Nc3cccc([N+](=O)[O-])c3)n2)cc1 | < 0.19 | < 0.19 | 8.29 | < 0.19 | 9.87 | 6.7 |
